One experiment has as its system Hepatitis C virus. The experiment in a line: Antiviral activity against HCV 1b con1 assessed as inhibition of viral RNA replication after 3 days by RT-PCR analysis. Type of experiment: functional, organism-based, Hepacivirus hominis. The following applies: Con1, 72 h. A digest of the protocol:
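Genotype 1b-Con1 replicon cells were seeded at 5000/well one day before dosing. Inhibitor was added at 0.5% final DMSO in medium with 5% FBS, and cells were harvested after 3 days. Replicon RNA was quantified by Taqman real-time RT-PCR normalized to GAPDH RNA. EC50 came from 10 serial twofold dilutions in duplicate.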

Experiment [1] can be described thus: Inhibition of HCV NS5B Cdelta21 RNA polymerase activity assessed as incorporation of [33P]-CTP into heteropolymer RNA template after 150 mins. Set-up: species or system Hepacivirus hominis. A digest of the protocol:
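Radiolabeled nucleotide incorporation using 30 nM NS5B (Δ21) with 100 nM heteropolymer RNA template and 0.25 mM trinucleotide initiator. Buffer: 20 mM HEPES pH 7.3, 7.5 mM DTT, 20 units/mL RNasin, 10 mM MgCl₂, 60 mM NaCl, BSA, GTP/ATP/UTP, [³³P]-CTP with 20 nM CTP. Run 150 min at room temperature, EDTA-stopped, filter-washed, incorporated label counted. IC50 from 10 twofold dilutions in duplicate.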

What is called EC50 is the concentration needed to bring the measured effect to its halfway point. As usually defined, the IC50 is the point on the concentration scale where inhibition reaches its midpoint.

Molecules are shown by their SMILES. Some results are limits rather than exact numbers.

As for `Nc1cc(Cn2c(C(=O)NS(=O)(=O)c3ccc(O)cc3)c(-c3ccc[nH]c3=O)c3cc(Cl)ccc32)ccn1`, the EC50 with Hepatitis C virus was 100 nM. Also, the concentration for half-maximal inhibition (IC50) in experiment [1] worked out at 24 nM.
As to `N#Cc1c(-c2ccc[nH]c2=O)c2cc(Cl)ccc2n1Cc1ccnc(N)c1`, the 50% effective concentration (EC50) in the experiment with Hepatitis C virus was 8300 nM. In addition, the half-inhibitory concentration (IC50) in experiment [1] is more than 20000 nM.
As to `CCOC(=O)c1c(-c2ccc[nH]c2=O)c2cc(Cl)ccc2n1Cc1ccnc(N)c1`, the IC50 in experiment [1] is more than 20000 nM.
`CS(=O)(=O)NC(=O)c1c(-c2ccc[nH]c2=O)c2cc(Cl)ccc2n1Cc1ccnc(N)c1`: the concentration for a half-maximal effect (EC50) in the experiment on Hepatitis C virus was 300 nM. For the same molecule, in experiment [1], the IC50 turned out to be 18 nM.
As to `Nc1cc(Cn2c(CC(=O)O)c(-c3ccc[nH]c3=O)c3cc(Cl)ccc32)ccn1`, the IC50 in experiment [1] was determined as 7000 nM.
As for `CS(=O)(=O)NC(=O)Cc1c(-c2ccc[nH]c2=O)c2cc(Cl)ccc2n1Cc1ccnc(N)c1`, the IC50 in experiment [1] was determined as 2200 nM.
For `CS(=O)(=O)NCc1c(-c2ccc[nH]c2=O)c2cc(Cl)ccc2n1Cc1ccnc(N)c1`, in experiment [1], the IC50 is more than 20000 nM.
Take `Nc1cc(Cn2c(C(=O)NS(N)(=O)=O)c(-c3ccc[nH]c3=O)c3cc(Cl)ccc32)ccn1`: the EC50 with Hepatitis C virus was determined as 2200 nM. Moreover, in experiment [1], the IC50 came out at 29 nM.
In the case of `Nc1cc(Cn2c(C3=NS(=O)(=O)c4ccccc4N3)c(-c3ccc[nH]c3=O)c3cc(Cl)ccc32)ccn1`, the EC50 in the experiment with Hepatitis C virus amounted to 600 nM. The IC50 in experiment [1] was 12 nM.
For the molecule `CS(=O)(=O)NC(=O)c1c(-c2ccc[nH]c2=O)c2cc(Cl)ccc2n1Cc1ccccc1F`, the 50% effective concentration (EC50) with Hepatitis C virus is 230 nM. Besides, in experiment [1], the IC50 worked out at 33 nM.
Consider `CS(=O)(=O)NC(=O)c1c(-c2ccc[nH]c2=O)c2cc(Cl)ccc2n1Cc1ccc(F)cc1F`, for which the EC50 in the experiment on Hepatitis C virus turned out to be 2200 nM. Also, the IC50 in experiment [1] was 41 nM.
Consider `CCNS(=O)(=O)c1c(-c2ccc[nH]c2=O)c2cc(Cl)ccc2n1Cc1ccc(F)cc1F`, for which, in experiment [1], the IC50 is 3000 nM.
Still for that read-out and setting: as for `NS(=O)(=O)c1c(-c2ccc[nH]c2=O)c2cc(Cl)ccc2n1Cc1ccc(F)cc1F`, the figure is 2700 nM.
For `O=c1[nH]cccc1-c1c(-c2nc3ccccc3[nH]2)n(Cc2ccc(F)cc2F)c2ccc(Cl)cc12`, the EC50 in the experiment with Hepatitis C virus is 8000 nM. Also, the IC50 in experiment [1] came out at 570 nM.
On to `CS(=O)(=O)NC(=O)c1c(-c2c[nH]c(=O)[nH]c2=O)c2cc(Cl)ccc2n1Cc1ccnc(N)c1`, for which the EC50 with Hepatitis C virus is 3000 nM. In experiment [1], the IC50 was 27 nM.
Consider `CS(=O)(=O)NC(=O)c1c(-c2ccc[nH]c2=O)c2cc(C(F)(F)F)ccc2n1Cc1ccccc1F`, for which the EC50 in the experiment with Hepatitis C virus came to 120 nM. The IC50 in experiment [1] turned out to be 6 nM.
For `CS(=O)(=O)NC(=O)c1c(-n2c(=O)[nH]c3cscc3c2=O)c2cc(C(F)(F)F)ccc2n1Cc1ccccc1F`, in the experiment with Hepatitis C virus, the EC50 amounted to 700 nM. Besides, the IC50 in experiment [1] turned out to be 15 nM.
As to `CCS(=O)(=O)NC(=O)c1c(-c2ccc[nH]c2=O)c2cc(Cl)ccc2n1Cc1ccnc(N)c1`, the EC50 with Hepatitis C virus was found to be 600 nM. Moreover, the IC50 in experiment [1] came out at 18 nM.
As for `CC(C)(C)S(=O)(=O)NC(=O)c1c(-c2ccc[nH]c2=O)c2cc(Cl)ccc2n1Cc1ccnc(N)c1`, the EC50 with Hepatitis C virus was found to be 1000 nM. In experiment [1], the IC50 is 31 nM.
The corresponding values for `Nc1cc(Cn2c(C(=O)NS(=O)(=O)c3ccccc3)c(-c3ccc[nH]c3=O)c3cc(Cl)ccc32)ccn1` are 400 nM and 16 nM.
On to `Nc1cc(Cn2c(C(=O)NS(=O)(=O)Cc3ccccc3)c(-c3ccc[nH]c3=O)c3cc(Cl)ccc32)ccn1`, for which the EC50 in the experiment on Hepatitis C virus came to 1200 nM. In experiment [1], the IC50 was 24 nM.
For the molecule `O=C(NS(=O)(=O)C1CC1)c1c(-c2ccc[nH]c2=O)c2cc(Cl)ccc2n1Cc1ccccc1F`, in the experiment on Hepatitis C virus, the EC50 worked out at 270 nM. In experiment [1], the IC50 came to 5 nM.
As for `CC(C)S(=O)(=O)NC(=O)c1c(-c2ccc[nH]c2=O)c2cc(Cl)ccc2n1Cc1ccccc1F`, in the experiment on Hepatitis C virus, the EC50 worked out at 400 nM. The IC50 in experiment [1] worked out at 13 nM.
`O=C(NS(=O)(=O)C1CCCC1)c1c(-c2ccc[nH]c2=O)c2cc(Cl)ccc2n1Cc1ccccc1F`: the EC50 in the experiment on Hepatitis C virus turned out to be 1400 nM. For the same molecule, in experiment [1], the IC50 came out at 28 nM.
Regarding `O=C(NS(=O)(=O)CCCCl)c1c(-c2ccc[nH]c2=O)c2cc(Cl)ccc2n1Cc1ccccc1F`, the EC50 with Hepatitis C virus is 2800 nM. For the same molecule, in experiment [1], the IC50 was 8 nM.
Consider `CS(=O)(=O)NCCS(=O)(=O)NC(=O)c1c(-c2ccc[nH]c2=O)c2cc(Cl)ccc2n1Cc1ccccc1F`, for which the EC50 in the experiment with Hepatitis C virus was found to be 470 nM. For the same molecule, the IC50 in experiment [1] was 5 nM.
On to `COc1ccc(S(=O)(=O)NC(=O)c2c(-c3ccc[nH]c3=O)c3cc(Cl)ccc3n2Cc2ccnc(N)c2)cc1`, for which the EC50 in the experiment with Hepatitis C virus was determined as 500 nM. Besides, the IC50 in experiment [1] is 22 nM.
With `Cc1ccc(S(=O)(=O)NC(=O)c2c(-c3ccc[nH]c3=O)c3cc(Cl)ccc3n2Cc2ccnc(N)c2)cc1`, the concentration giving a half-maximal response (EC50) with Hepatitis C virus was determined as 600 nM. For the same molecule, the IC50 in experiment [1] was 19 nM.
As for `Nc1cc(Cn2c(C(=O)NS(=O)(=O)c3ccccc3F)c(-c3ccc[nH]c3=O)c3cc(Cl)ccc32)ccn1`, in the experiment with Hepatitis C virus, the 50% effective concentration (EC50) worked out at 800 nM. Also, the IC50 in experiment [1] worked out at 31 nM.
The matching figures for `Nc1cc(Cn2c(C(=O)NS(=O)(=O)c3cccc(Cl)c3)c(-c3ccc[nH]c3=O)c3cc(Cl)ccc32)ccn1`: 1500 nM and 43 nM.
`Nc1cc(Cn2c(C(=O)NS(=O)(=O)c3cc(F)ccc3F)c(-c3ccc[nH]c3=O)c3cc(Cl)ccc32)ccn1`: the EC50 with Hepatitis C virus was found to be 700 nM. In addition, the IC50 in experiment [1] turned out to be 28 nM.
As for `Nc1cc(Cn2c(C(=O)NS(=O)(=O)c3cc(F)cc(F)c3)c(-c3ccc[nH]c3=O)c3cc(Cl)ccc32)ccn1`, in the experiment on Hepatitis C virus, the EC50 worked out at 700 nM. Further, in experiment [1], the IC50 worked out at 26 nM.
The matching figures for `Nc1cc(Cn2c(C(=O)NS(=O)(=O)c3ccc(F)cc3F)c(-c3ccc[nH]c3=O)c3cc(Cl)ccc32)ccn1`: 1600 nM and 49 nM.
For the molecule `Cc1cc(F)ccc1S(=O)(=O)NC(=O)c1c(-c2ccc[nH]c2=O)c2cc(Cl)ccc2n1Cc1ccnc(N)c1`, the EC50 in the experiment with Hepatitis C virus is 1900 nM. Also, the IC50 in experiment [1] turned out to be 34 nM.
Turning to `Nc1cc(Cn2c(C(=O)NS(=O)(=O)c3ccccc3N)c(-c3ccc[nH]c3=O)c3cc(Cl)ccc32)ccn1`, the EC50 with Hepatitis C virus came out at 1700 nM. Further, the IC50 in experiment [1] is 28 nM.
`Nc1cccc(S(=O)(=O)NC(=O)c2c(-c3ccc[nH]c3=O)c3cc(Cl)ccc3n2Cc2ccnc(N)c2)c1`: the EC50 in the experiment with Hepatitis C virus was 1000 nM. The IC50 in experiment [1] came to 36 nM.
The matching figures for `Nc1ccc(S(=O)(=O)NC(=O)c2c(-c3ccc[nH]c3=O)c3cc(Cl)ccc3n2Cc2ccnc(N)c2)cc1`: 400 nM and 35 nM.
Take `N#Cc1ccc(S(=O)(=O)NC(=O)c2c(-c3ccc[nH]c3=O)c3cc(Cl)ccc3n2Cc2ccnc(N)c2)cc1`: the EC50 with Hepatitis C virus is 1700 nM. In addition, the IC50 in experiment [1] amounted to 36 nM.
In the case of `COC(=O)c1ccc(S(=O)(=O)NC(=O)c2c(-c3ccc[nH]c3=O)c3cc(Cl)ccc3n2Cc2ccnc(N)c2)cc1`, the EC50 in the experiment with Hepatitis C virus was found to be 1100 nM. Moreover, in experiment [1], the half-maximal inhibitory concentration (IC50) was found to be 32 nM.
The matching figures for `COC(=O)c1cccc(S(=O)(=O)NC(=O)c2c(-c3ccc[nH]c3=O)c3cc(Cl)ccc3n2Cc2ccnc(N)c2)c1`: 300 nM and 27 nM.
The matching figures for `Nc1cc(Cn2c(C(=O)NS(=O)(=O)c3cccc(S(N)(=O)=O)c3)c(-c3ccc[nH]c3=O)c3cc(Cl)ccc32)ccn1`: 1900 nM and 34 nM.
As to `CS(=O)(=O)Nc1cccc(S(=O)(=O)NC(=O)c2c(-c3ccc[nH]c3=O)c3cc(Cl)ccc3n2Cc2ccnc(N)c2)c1`, the EC50 in the experiment on Hepatitis C virus is 11 nM.
Regarding `CS(=O)(=O)Nc1ccc(S(=O)(=O)NC(=O)c2c(-c3ccc[nH]c3=O)c3cc(Cl)ccc3n2Cc2ccnc(N)c2)cc1`, the EC50 in the experiment on Hepatitis C virus was 500 nM. The IC50 in experiment [1] was 20 nM.
Turning to `CS(=O)(=O)Nc1cccc(S(=O)(=O)NC(=O)c2c(-c3ccc[nH]c3=O)c3cc(Cl)ccc3n2Cc2ccccc2F)c1`, the EC50 in the experiment on Hepatitis C virus amounted to 20 nM. Moreover, in experiment [1], the IC50 turned out to be 18 nM.

The values are drawn from ChEMBL document CHEMBL1932928, “II. Novel HCV NS5B polymerase inhibitors: discovery of indole C2 acyl sulfonamides” (Bioorg Med Chem Lett, 2012).
